Compound activity deposited in PubChem by several laboratories.
SENP8 block-1 = SENP8 protease inhibitors, primary screen, biochemical, luminescence; inhibition, % at 10 µM; Sentrin-specific protease 8 (Homo sapiens), Q96LD8; purified SENP8, Z-RLRGG-aminoluciferin cleavage; 330,000 compounds, 1.2% hits; in the data active = inhibition above about 50%
Target sequence (Q96LD8 whole entry, looked up): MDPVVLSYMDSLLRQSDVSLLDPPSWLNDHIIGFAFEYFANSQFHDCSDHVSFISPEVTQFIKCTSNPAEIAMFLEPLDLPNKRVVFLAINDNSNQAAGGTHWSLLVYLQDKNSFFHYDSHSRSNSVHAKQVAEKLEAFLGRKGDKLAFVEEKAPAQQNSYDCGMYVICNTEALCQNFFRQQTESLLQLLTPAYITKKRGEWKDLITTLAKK
SENP6 inh = SENP6 protease inhibitors, primary screen, biochemical, luminescence, uHTS; inhibition, % at 10 µM; AID 2599, 2010; Recombinant SENP6 catalytic domain, aminoluciferin luminescence; 330,000 compounds, 1.8% hits;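 active = inhibition above about 50% at the single tested dose, limit read from the data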;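 also: plate controls were DMSO wells with enzyme for no effect and DMSO wells lacking enzyme for full effect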
HSP90 inh = HSP90 inhibitors, primary screen, cell lysate, luminescence. 290,000 compounds, 0.91% hits. AID 1789, 2009. Rabbit reticulocyte lysate, luciferase refolding luminescence, 3 h. inhibition, % at 5.6 µM;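 active = inhibition above the screen-wide mean plus 3 SD, computed separately per campaign, cut at about 16% in these data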;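 also: 0% = DMSO wells and 100% = 60 µM geldanamycin wells; inhibitors lower the luminescence because luciferase stays unfolded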
SENP1 FRET inh = human SENP1 catalytic domain inhibitors, primary screen, biochemical, FRET, uHTS. recombinant SENP1 catalytic domain, CyPet-SUMO1-YPet FRET cleavage. 360,000 compounds, 0.21% hits. inhibition, % at 10 µM;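 active = inhibition at least 30% at 10 µM, raw YFP signal under a set limit, fluorescence ratio 0.5 to 1.5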;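 also: 0% = enzyme with DMSO and 100% = no enzyme wells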
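material = recombinant human SENP1 catalytic domain, His6-tagged | quantity = 20 pM enzyme | reagent = 25 nM SUMO1 FRET substrate | compound dosing = 10 µM single point, 0.5% DMSO | timing = 50 min enzyme reaction, room temperature, light-protected | detection = FRET, CFP and YFP emission | control set = no-enzyme low, enzyme-DMSO high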
SENP7 inh = SENP7 protease inhibitors, primary screen, biochemical, luminescence, uHTS | Sentrin-specific protease 7 (Homo sapiens), Q9BQF6 | inhibition, % at 5 µM | recombinant SENP7, Z-RLRGG-aminoluciferin luminescence, 40 min | 330,000 compounds, 1.5% hits | AID 434973, 2010;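 active = inhibition above about 50% at the single test dose, limit read from the data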;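 also: plate controls were DMSO with enzyme for no effect and no enzyme buffer wells for full effect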
SENP8 block-2 = human SENP8 protease inhibitors, primary screen, biochemical, fluorescence, Nedd8 protein substrate, uHTS; recombinant SENP8; inhibition, % at 20 µM; 360,000 compounds, 0.64% hits; in the data active = inhibition mostly above about 40%, no sharp cut-off; inactive = mostly below about 27%
SENP8 confirm = SENP8 protease inhibitors, retest, confirmation, biochemical, luminescence, single concentration; shares compounds with SENP7 inh; inhibition, % at 12.5 µM; Recombinant SENP8, Z-RLRGG-aminoluciferin luminescence, 60 min; 6,200 compounds, 40% hits;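 active = mean inhibition across replicates above about 50%, limit read from the data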
SENP6 confirm = SENP6 protease inhibitors, confirmation, biochemical, luminescence, single concentration. shares compounds with SENP7 inh. recombinant SENP6, Z-RLRGG-aminoluciferin luminescence. inhibition, % at 12.5 µM. 6,200 compounds, 58% hits. AID 488915, 2010
SENP7 confirm = SENP7 protease inhibitors, retest, confirmation, biochemical, luminescence, single concentration. shares compounds with SENP7 inh. recombinant SENP7, Z-RLRGG-aminoluciferin luminescence, 40 min. inhibition, % at 12.5 µM. 6,200 compounds, 69% hits. AID 488917, 2010
Casp3 select = caspase-3 protease inhibitors, confirmation, selectivity assay for SENP inhibitor project, biochemical, single concentration; purified caspase-3, Z-DEVD-aminoluciferin luminescence, 60 min; shares compounds with SENP7 inh; inhibition, % at 12.5 µM; AID 488918, 2010; 6,200 compounds, 60% hits;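 active = mean inhibition above about 50%, limit read from the data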;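 also: plate controls were enzyme with DMSO for no effect and wells without caspase-3 for full effect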
Target sequence (P42574 28-227 limits assumed): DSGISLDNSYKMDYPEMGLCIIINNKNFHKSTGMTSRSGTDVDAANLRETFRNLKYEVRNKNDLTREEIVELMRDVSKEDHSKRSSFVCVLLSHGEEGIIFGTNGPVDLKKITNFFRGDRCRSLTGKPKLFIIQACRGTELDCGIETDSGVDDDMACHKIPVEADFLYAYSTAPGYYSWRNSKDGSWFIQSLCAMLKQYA
Luc interf = luminescence interference (SENP counter-screen) | shares compounds with SENP7 inh | Pre-incubated SENP8/Z-RLRGG-aminoluciferin, luciferase luminescence interference | inhibition, % at 12.5 µM | 6,200 compounds, 39% hits | AID 488919;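 active = mean inhibition above about 50% when retested at one dose, limit read from the data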;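 also: plate controls were DMSO wells with completed reaction for no effect and substrate without enzyme for full effect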
Starred values were filed as active, the others as inactive; . = not tested or not shown. This is a sample that favours compounds with a hit; in the whole collection about 2.9% have one here.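 The calls were made as follows, unless noted: active = mean inhibition above about 50% in the one-dose retest (limit read from the data); inactive = the rest.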

SMILES | SENP8 block-1 | SENP6 inh | HSP90 inh | SENP1 FRET inh | SENP7 inh | SENP8 block-2 | SENP8 confirm | SENP6 confirm | SENP7 confirm | Casp3 select | Luc interf
CCCCNc1cc(NC(C)=O)cc2cc(OC)c(OC)cc12 | 32 | 51* | 2 | 3 | -10 | -272 | 27 | 55* | 15 | 2 | 1
COC(=O)c1sc(NC(=O)CN2CCN(c3cccc(Cl)c3)CC2)c(C(=O)OC)c1C | . | . | . | 1 | . | 12 | . | . | . | . | .
Cc1cc(-c2nc3cccnc3s2)ccc1NS(=O)(=O)c1cccs1 | 91* | 95* | 13 | -29 | 74* | -396 | 89* | 92* | 98* | 86* | 55*
O=C(COc1ccc2c(c1)CCC2)Nc1ccccn1 | 95* | 97* | . | 4 | 99* | 6 | 97* | 98* | 101* | 97* | 96*
COc1ccc(NC(C)=O)cc1S(=O)(=O)N1CC=C(c2ccccc2)CC1 | -3 | -6 | . | 2 | 8 | 6 | . | . | . | . | .
O=C(Nc1ccc(Cc2nc3ccccc3s2)cc1)c1ccncc1 | 4 | 8 | 1 | 5 | 4 | 3 | . | . | . | . | .
CCCCC1CCC(c2nc(-c3ccccn3)no2)CC1 (stereo not drawn) | 54* | 72* | 12 | 3 | 41 | 17 | 11 | 28 | 1 | 25 | 26
Cc1ccsc1/C=C1\CCC(C2CCCC2)C1=O (stereo not drawn) | 85* | 97* | 0 | -1 | 83* | 14 | 76* | 81* | 92* | 80* | 70*
COCCCN1C(=O)C(CC(=O)NC2CCCC2)CC(C(=O)N2CCOCC2)=C1C (stereo not drawn) | . | . | . | 1 | . | 15 | . | . | . | . | .
CCn1cc(CN2CCC(n3nccc3NC(=O)C3CCCC3)CC2)cn1 | -7 | 5 | 1 | 1 | -11 | 16 | . | . | . | . | .
COc1cccc2c1-c1c(C(=O)O)cccc1C2=O | 7 | 4 | 2 | -1 | 0 | 7 | . | . | . | . | .
CN(C)c1ccc(-c2nnc(-c3cccs3)o2)cc1 | 60* | 72* | -3 | -40 | 79* | -398 | 2 | 51* | 76* | 2 | 4
COc1cccc(CNC(=O)CCC2CCCN(C(=O)c3cc4ccccc4o3)C2)c1 (stereo not drawn) | 54* | 21 | -5 | 2 | 52* | 7 | 0 | 62* | 89* | 76* | 59*
Cc1cc(NS(=O)(=O)c2ccc(NC(=O)Nc3ccc4c(c3)OCO4)cc2)no1 | 34 | 67* | -2 | 3 | 47 | 13 | 55* | 51* | 82* | 76* | 38
NC(=O)c1ccc(-c2ncc(-c3ccccc3)o2)cc1 | 14 | -35 | 15 | 1 | 52* | -307 | 27 | 52* | 59* | 40 | 8
